Assay results taken from article PMC3580954 (Biopolymers, 2013).
Where a chain is given by its changes, count along the chain named. Read-outs that look alike come from different tables or passages of the source. Residues, ends and D or L forms follow the SMILES beside them. No end group written: not given here.

T1: wt PrRP receptor (Homo sapiens, UniProt P49683)
T1 sequence (P49683 1-370): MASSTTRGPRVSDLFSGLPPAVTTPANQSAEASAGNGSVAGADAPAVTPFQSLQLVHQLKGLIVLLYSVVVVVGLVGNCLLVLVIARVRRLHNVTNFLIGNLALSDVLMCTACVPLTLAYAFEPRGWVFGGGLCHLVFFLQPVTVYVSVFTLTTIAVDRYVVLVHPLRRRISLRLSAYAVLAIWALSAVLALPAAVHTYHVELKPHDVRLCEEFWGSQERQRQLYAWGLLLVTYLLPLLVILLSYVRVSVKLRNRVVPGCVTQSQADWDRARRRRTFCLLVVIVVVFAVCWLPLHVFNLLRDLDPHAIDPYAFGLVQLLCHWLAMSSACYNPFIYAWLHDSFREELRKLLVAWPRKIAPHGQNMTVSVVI

T2: wt hPrRP receptor (Homo sapiens, UniProt P49683)
T2 sequence (P49683 1-370): T1 sequence (P49683 1-370)

T3: Y^2.64A PrRP receptor (Homo sapiens, UniProt P49683, Y120A)
T3 sequence (P49683 1-370 Y120A): T1 sequence (P49683 1-370) with Y120A

T4: W^2.71A PrRP receptor (Homo sapiens, UniProt P49683, W127A)
T4 sequence (P49683 1-370 W127A): T1 sequence (P49683 1-370) with W127A

T5: PrRP receptor (GPR10) (Homo sapiens, UniProt P49683)
T5 chain: T1 sequence (P49683 1-370)


Columns and labels:
[1] = biological target: T1, wt PrRP receptor; assay: Radioligand displacement; type: binding
In short: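 COS-7 cells (1.5 × 10⁶ seeded) were transiently transfected at 60–70% confluency with 4 µg of EYFP-fused human PrRP receptor DNA. About 24 h later, competition binding was run on intact cells against 1 nM N[propionyl³H]hPrRP20. IC50 came from a one-site competition fit, with triplicates.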

[2] = biological target: T2, wt hPrRP receptor; assay: Signal transduction; type: cell-based; conditions: SD
In short: (§1)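 COS-7 cells were transiently transfected with 0.4 µg plasmid of human PrRP receptor or its site-directed mutant, C-terminally fused to EYFP. One day after transfection and 16 h before stimulation, cells were labelled with 2 µCi/mL [³H]myo-inositol. They were then stimulated with increasing peptide concentrations for 1 h at 37°C in DMEM with 10 mM LiCl, and lysed in 0.1 M NaOH. IP was separated by anion exchange and counted by scintillation. EC50 came from concentration-response curves; runs were in duplicate, repeated ≥2 times.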

[3] = biological target: T3, Y^2.64A PrRP receptor; assay: IP accumulation assay, Y^2.64A receptor mutant; type: cell-based; conditions: SD
In short: as §1

[4] = biological target: T4, W^2.71A PrRP receptor; assay: IP accumulation assay, W^2.71A receptor mutant; type: cell-based; conditions: SD
In short: as §1

[5] = biological target: T5, PrRP receptor (GPR10); assay: radioligand displacement on transfected COS-7 cells
[6] = biological target: T5, PrRP receptor (GPR10); assay: radioligand binding on transfected COS-7 cells

Row | EC50 [2] [nM] | IC50 [5] [nM] | Molecule | other results
1 | 49 ± 12 |  | CC[C@H](C)[C@H](NC(=O)CNC(=O)[C@H](CCCNC(=N)N)NC(=O)[C@H](CO)NC(=O)[C@H](C)NC(=O)[C@H](Cc1ccc(O)cc1)NC(=O)[C@H](Cc1c[nH]c2ccccc12)NC(=O)[C@H](C)NC(=O)[C@@H]1CCCN1C(=O)[C@H](CC(N)=O)NC(=O)[C@@H](NC(=O)[C@H](CC(=O)O)NC(=O)[C@@H]1CCCN1C(=O)[C@@H](N)[C@@H](C)O)[C@@H](C)CC)C(=O)N[C@@H](C)C(=O)N1CCC[C@H]1C(=O)N[C@H](C(=O)NCC(=O)N[C@@H](CCCNC(=N)N)C(=O)N[C@@H](Cc1ccccc1)C(N)=O)C(C)C [A^15PrRP20] (H-TPDINPAWYASRGIAPVGRF-NH2) | IC50 ([1]; SD): 882 ± 376 nM
2 | 1200 ± 231 |  | CC[C@H](C)[C@H](NC(=O)CNC(=O)[C@H](CCCNC(=N)N)NC(=O)[C@H](CO)NC(=O)[C@H](C)NC(=O)[C@H](Cc1ccc(O)cc1)NC(=O)[C@H](Cc1c[nH]c2ccccc12)NC(=O)[C@H](C)NC(=O)[C@@H]1CCCN1C(=O)[C@H](CC(N)=O)NC(=O)[C@@H](NC(=O)[C@H](CC(=O)O)NC(=O)[C@@H]1CCCN1C(=O)[C@@H](N)[C@@H](C)O)[C@@H](C)CC)C(=O)N[C@@H](CCCNC(=N)N)C(=O)N1CCC[C@H]1C(=O)N[C@H](C(=O)NCC(=O)N[C@@H](C)C(=O)N[C@@H](Cc1ccccc1)C(N)=O)C(C)C [A^19PrRP20] (H-TPDINPAWYASRGIRPVGAF-NH2) | IC50 [1]: > 10000 nM
3 | 20 ± 5 |  | CC[C@H](C)[C@H](NC(=O)CNC(=O)[C@H](CCCNC(=N)N)NC(=O)[C@H](CO)NC(=O)[C@H](C)NC(=O)[C@H](Cc1ccc(O)cc1)NC(=O)[C@H](Cc1c[nH]c2ccccc12)NC(=O)[C@H](C)NC(=O)[C@@H]1CCCN1C(=O)[C@H](CC(N)=O)NC(=O)[C@@H](NC(=O)[C@H](CC(=O)O)NC(=O)[C@@H]1CCCN1C(=O)[C@@H](N)[C@@H](C)O)[C@@H](C)CC)C(=O)N[C@@H](CCCNC(=N)N)C(=O)N1CCC[C@H]1C(=O)N[C@H](C(=O)NCC(=O)N[C@@H](CCCNC(=N)N)C(=O)N[C@@H](C)C(N)=O)C(C)C [A^20PrRP20] (H-TPDINPAWYASRGIRPVGRA-NH2) | IC50 ([1]; SD): 870 ± 288 nM
4 | 1 ± 0.2 |  | CC[C@H](C)[C@H](N)C(=O)N[C@@H](CC(N)=O)C(=O)N1CCC[C@H]1C(=O)N[C@@H](C)C(=O)N[C@@H](Cc1c[nH]c2ccccc12)C(=O)N[C@@H](Cc1ccc(O)cc1)C(=O)N[C@@H](C)C(=O)N[C@@H](CO)C(=O)N[C@@H](CCCNC(=N)N)C(=O)NCC(=O)N[C@H](C(=O)N[C@@H](CCCNC(=N)N)C(=O)N1CCC[C@H]1C(=O)N[C@H](C(=O)NCC(=O)N[C@@H](CCCNC(=N)N)C(=O)N[C@@H](Cc1ccccc1)C(N)=O)C(C)C)[C@@H](C)CC [PrRP4-20] (H-INPAWYASRGIRPVGRF-NH2) | 
5 | 2.3 ± 0.5 |  | CC[C@H](C)[C@H](NC(=O)CNC(=O)[C@H](CCCNC(=N)N)NC(=O)[C@H](CO)NC(=O)[C@H](C)NC(=O)[C@H](Cc1ccc(O)cc1)NC(=O)[C@@H](N)Cc1c[nH]c2ccccc12)C(=O)N[C@@H](CCCNC(=N)N)C(=O)N1CCC[C@H]1C(=O)N[C@H](C(=O)NCC(=O)N[C@@H](CCCNC(=N)N)C(=O)N[C@@H](Cc1ccccc1)C(N)=O)C(C)C [PrRP8-20] (H-WYASRGIRPVGRF-NH2) | EC50 [3]: 434 ± 96 nM; EC50 [4]: 2120 ± 390 nM
6 | 14 ± 2 |  | CC[C@H](C)[C@H](N)C(=O)N[C@@H](CCCNC(=N)N)C(=O)N1CCC[C@H]1C(=O)N[C@H](C(=O)NCC(=O)N[C@@H](CCCNC(=N)N)C(=O)N[C@@H](Cc1ccccc1)C(N)=O)C(C)C [PrRP14-20] (H-IRPVGRF-NH2) | 
7 |  | 7 | WYASRGIRPVGRF-NH2 [PrRP8-20] | 
8 |  | 4.1 | TPDINPAWYASRGIRPVGRF-NH2 | 
9 |  | 430 | IRPVGRF-NH2 [PrRP14-20] | 
10 |  |  | {(3H)propionyl}-TPDINPAWYASRGIRPVGRF-NH2 | Kd [6]: 0.58 nM
11 |  | 1.2 | INPAWYASRGIRPVGRF-NH2 [PrRP4-20] | 
